Test results reported in ChEMBL document CHEMBL2176950, “A frozen analogue approach to aminopyridinylimidazoles leading to novel and promising p38 MAP kinase inhibitors” (J Med Chem, 2012).
Active and inactive are the calls of the source. The rule behind the calls is not given here.

Tests used:
[1] = biological target: T1, Mitogen-activated protein kinase 14 (Homo sapiens, UniProt Q16539); experiment: Ratio of SB203580 IC50 to compound IC50 for inhibition of p38alpha MAPK
Outline: (§1)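 p38 MAPK activity assay run by a previously published protocol. IC50 given as mean with SEM from three experiments. The activity coefficient is the IC50 of the SB203580 reference divided by the IC50 of the test compound.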

[2] = biological target: T1, Mitogen-activated protein kinase 14; experiment: Inhibition of p38alpha MAPK; outline: as §1
[3] = biological target: Protein-tyrosine kinase 6 (Homo sapiens) (UniProt Q13882); experiment: Inhibition of PTK6 assessed as residual activity at 1000 nM
Sequence of Protein-tyrosine kinase 6 (Homo sapiens) (Q13882 whole entry, looked up): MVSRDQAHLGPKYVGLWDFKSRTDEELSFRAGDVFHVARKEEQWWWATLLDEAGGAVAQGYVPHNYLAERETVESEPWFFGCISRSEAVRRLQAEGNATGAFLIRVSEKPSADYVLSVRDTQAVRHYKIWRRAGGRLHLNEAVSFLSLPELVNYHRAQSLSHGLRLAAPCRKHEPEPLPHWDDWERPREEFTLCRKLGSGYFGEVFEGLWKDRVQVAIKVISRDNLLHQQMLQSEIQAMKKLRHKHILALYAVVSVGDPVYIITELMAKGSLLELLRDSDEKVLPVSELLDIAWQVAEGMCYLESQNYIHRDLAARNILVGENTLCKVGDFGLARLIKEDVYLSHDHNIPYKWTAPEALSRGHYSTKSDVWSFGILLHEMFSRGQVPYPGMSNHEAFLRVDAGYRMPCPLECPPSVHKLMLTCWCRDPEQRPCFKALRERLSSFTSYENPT

[4] = biological target: Mitogen-activated protein kinase 9 (Homo sapiens) (UniProt P45984); experiment: Inhibition of JNK2 assessed as residual activity at 1000 nM
[5] = biological target: Mitogen-activated protein kinase 10 (Homo sapiens) (UniProt P53779); experiment: Inhibition of JNK3 assessed as residual activity at 1000 nM
Sequence of Mitogen-activated protein kinase 10 (Homo sapiens) (P53779 whole entry): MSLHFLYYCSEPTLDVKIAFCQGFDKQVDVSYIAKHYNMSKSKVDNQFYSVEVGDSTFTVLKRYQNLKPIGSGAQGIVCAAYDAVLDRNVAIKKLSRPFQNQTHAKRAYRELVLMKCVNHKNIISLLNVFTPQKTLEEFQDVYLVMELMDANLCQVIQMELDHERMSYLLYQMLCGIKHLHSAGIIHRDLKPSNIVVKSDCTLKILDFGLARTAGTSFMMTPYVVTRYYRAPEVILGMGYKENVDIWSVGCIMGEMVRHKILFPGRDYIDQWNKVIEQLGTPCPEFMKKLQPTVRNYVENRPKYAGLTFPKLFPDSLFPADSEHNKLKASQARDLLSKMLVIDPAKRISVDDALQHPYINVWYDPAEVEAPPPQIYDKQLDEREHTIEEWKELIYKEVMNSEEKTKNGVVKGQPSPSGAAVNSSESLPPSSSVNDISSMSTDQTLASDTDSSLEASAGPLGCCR

[6] = biological target: Mitogen-activated protein kinase 8 (Homo sapiens) (UniProt P45983); experiment: Inhibition of JNK1 assessed as residual activity at 1000 nM
Sequence of Mitogen-activated protein kinase 8 (Homo sapiens) (P45983 whole entry): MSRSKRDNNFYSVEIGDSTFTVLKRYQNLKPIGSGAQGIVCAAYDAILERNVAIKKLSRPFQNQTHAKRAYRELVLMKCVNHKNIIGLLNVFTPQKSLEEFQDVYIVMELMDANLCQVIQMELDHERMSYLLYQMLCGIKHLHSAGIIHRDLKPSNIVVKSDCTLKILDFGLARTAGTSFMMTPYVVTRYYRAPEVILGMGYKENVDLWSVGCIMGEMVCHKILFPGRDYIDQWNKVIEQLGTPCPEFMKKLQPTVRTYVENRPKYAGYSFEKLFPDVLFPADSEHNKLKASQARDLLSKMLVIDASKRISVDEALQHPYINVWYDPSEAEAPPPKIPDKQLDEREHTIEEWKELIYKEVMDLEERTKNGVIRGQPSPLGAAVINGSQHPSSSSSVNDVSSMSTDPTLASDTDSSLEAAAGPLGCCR

[7] = biological target: Tyrosine-protein kinase FRK (Homo sapiens) (UniProt P42685); experiment: Inhibition of FRK assessed as residual activity at 1000 nM
Sequence of Tyrosine-protein kinase FRK (Homo sapiens) (P42685 whole entry): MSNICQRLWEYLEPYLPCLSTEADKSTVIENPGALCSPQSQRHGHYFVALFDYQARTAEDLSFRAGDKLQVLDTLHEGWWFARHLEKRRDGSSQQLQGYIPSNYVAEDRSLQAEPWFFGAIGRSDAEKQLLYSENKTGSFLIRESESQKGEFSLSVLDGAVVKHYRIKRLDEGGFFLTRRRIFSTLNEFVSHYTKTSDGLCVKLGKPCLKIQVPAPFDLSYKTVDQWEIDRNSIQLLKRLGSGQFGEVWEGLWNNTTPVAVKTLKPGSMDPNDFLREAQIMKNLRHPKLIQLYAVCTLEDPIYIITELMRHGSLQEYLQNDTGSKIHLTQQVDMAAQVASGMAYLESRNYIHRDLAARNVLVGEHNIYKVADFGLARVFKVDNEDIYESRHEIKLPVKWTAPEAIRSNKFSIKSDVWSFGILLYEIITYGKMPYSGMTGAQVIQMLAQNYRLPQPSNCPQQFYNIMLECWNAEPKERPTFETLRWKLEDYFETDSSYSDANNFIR

[8] = biological target: Mitogen-activated protein kinase 11 (Homo sapiens) (UniProt Q15759); experiment: Inhibition of MAPK11 assessed as residual activity at 1000 nM
Sequence of Mitogen-activated protein kinase 11 (Homo sapiens) (Q15759 whole entry): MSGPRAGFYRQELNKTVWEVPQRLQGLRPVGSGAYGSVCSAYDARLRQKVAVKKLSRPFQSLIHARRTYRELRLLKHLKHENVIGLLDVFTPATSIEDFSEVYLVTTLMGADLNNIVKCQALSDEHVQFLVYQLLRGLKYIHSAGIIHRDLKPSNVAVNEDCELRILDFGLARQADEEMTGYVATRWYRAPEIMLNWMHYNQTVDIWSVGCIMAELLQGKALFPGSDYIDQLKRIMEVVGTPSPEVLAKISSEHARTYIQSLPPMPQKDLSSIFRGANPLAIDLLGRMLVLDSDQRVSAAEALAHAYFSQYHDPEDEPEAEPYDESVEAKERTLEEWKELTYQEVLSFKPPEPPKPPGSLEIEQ

[9] = biological target: TRAF2 and NCK-interacting protein kinase (Homo sapiens) (UniProt Q9UKE5); experiment: Inhibition of KIAA0551 assessed as residual activity at 1000 nM
Sequence of TRAF2 and NCK-interacting protein kinase (Homo sapiens) (Q9UKE5 whole entry, looked up): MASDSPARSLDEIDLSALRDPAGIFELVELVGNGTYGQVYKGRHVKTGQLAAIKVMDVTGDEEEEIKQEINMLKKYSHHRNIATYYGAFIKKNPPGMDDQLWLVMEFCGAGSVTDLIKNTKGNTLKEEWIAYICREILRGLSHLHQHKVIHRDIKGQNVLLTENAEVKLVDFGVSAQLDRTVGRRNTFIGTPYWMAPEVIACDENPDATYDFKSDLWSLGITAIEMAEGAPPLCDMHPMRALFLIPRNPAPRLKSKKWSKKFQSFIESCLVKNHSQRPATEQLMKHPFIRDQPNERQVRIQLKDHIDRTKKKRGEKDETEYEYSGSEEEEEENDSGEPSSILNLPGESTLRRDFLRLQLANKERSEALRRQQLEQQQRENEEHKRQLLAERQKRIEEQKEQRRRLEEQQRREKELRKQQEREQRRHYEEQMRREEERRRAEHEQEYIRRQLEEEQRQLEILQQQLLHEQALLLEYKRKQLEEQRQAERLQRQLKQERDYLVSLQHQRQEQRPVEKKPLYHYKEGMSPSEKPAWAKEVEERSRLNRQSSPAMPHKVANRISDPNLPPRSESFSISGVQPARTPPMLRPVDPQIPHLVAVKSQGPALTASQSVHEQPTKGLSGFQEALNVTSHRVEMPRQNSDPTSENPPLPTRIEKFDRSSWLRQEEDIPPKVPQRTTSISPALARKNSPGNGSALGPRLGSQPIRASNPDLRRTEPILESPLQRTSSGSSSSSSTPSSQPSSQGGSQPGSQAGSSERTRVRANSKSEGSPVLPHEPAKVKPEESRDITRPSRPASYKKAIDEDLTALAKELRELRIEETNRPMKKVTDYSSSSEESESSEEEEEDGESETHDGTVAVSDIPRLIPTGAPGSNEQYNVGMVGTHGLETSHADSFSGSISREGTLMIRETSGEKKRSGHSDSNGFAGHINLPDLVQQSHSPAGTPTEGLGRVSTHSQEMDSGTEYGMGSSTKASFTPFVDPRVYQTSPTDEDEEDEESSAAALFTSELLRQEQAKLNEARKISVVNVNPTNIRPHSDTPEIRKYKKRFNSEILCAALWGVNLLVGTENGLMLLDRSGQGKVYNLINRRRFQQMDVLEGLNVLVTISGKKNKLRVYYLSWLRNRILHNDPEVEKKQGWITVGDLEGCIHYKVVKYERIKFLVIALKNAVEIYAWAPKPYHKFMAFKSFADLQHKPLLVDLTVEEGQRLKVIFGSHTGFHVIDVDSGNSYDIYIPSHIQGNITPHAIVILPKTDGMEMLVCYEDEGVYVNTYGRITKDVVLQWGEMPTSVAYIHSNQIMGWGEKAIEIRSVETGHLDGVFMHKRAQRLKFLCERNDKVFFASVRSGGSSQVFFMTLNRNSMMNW

[10] = biological target: T2, Serine/threonine-protein kinase 36 (Homo sapiens) (UniProt Q9NRP7); experiment: Inhibition of STK36 assessed as residual activity at 1000 nM
T2 sequence (whole entry): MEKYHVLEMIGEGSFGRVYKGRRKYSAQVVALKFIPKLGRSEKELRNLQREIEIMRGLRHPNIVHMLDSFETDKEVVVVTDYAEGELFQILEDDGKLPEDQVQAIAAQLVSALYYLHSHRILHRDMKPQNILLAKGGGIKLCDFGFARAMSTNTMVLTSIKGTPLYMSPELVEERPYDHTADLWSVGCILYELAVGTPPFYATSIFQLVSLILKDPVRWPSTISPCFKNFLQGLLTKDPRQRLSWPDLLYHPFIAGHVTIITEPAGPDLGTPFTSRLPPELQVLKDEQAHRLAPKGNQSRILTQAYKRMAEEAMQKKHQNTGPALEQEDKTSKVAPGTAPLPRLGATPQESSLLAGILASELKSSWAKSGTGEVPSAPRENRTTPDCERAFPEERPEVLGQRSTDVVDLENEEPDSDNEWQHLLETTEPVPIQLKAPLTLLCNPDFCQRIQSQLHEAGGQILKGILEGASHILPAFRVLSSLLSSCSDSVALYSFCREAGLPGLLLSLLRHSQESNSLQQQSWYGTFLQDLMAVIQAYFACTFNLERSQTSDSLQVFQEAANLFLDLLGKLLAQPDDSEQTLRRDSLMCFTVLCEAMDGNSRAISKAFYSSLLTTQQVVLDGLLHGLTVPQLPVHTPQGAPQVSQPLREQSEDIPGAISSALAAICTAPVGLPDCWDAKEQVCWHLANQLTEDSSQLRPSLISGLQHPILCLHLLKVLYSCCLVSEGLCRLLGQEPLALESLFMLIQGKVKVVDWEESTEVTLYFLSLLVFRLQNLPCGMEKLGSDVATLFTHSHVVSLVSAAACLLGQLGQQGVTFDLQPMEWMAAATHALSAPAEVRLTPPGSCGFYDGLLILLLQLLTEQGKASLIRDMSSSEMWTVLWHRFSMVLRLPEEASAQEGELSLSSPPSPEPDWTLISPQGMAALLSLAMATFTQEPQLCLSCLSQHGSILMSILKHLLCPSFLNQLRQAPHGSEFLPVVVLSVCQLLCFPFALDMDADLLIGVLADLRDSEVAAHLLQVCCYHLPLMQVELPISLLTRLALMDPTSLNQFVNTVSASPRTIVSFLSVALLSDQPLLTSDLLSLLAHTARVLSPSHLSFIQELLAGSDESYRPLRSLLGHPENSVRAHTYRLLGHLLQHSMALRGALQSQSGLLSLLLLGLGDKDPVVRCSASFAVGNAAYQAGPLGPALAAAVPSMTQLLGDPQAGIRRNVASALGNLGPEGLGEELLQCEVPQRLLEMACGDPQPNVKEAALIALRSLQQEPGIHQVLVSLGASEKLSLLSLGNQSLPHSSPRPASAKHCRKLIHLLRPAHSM

[11] = biological target: Receptor-interacting serine/threonine-protein kinase 2 (Homo sapiens) (UniProt O43353); experiment: Inhibition of RIPK2 assessed as residual activity at 1000 nM
Sequence of Receptor-interacting serine/threonine-protein kinase 2 (Homo sapiens) (O43353 whole entry): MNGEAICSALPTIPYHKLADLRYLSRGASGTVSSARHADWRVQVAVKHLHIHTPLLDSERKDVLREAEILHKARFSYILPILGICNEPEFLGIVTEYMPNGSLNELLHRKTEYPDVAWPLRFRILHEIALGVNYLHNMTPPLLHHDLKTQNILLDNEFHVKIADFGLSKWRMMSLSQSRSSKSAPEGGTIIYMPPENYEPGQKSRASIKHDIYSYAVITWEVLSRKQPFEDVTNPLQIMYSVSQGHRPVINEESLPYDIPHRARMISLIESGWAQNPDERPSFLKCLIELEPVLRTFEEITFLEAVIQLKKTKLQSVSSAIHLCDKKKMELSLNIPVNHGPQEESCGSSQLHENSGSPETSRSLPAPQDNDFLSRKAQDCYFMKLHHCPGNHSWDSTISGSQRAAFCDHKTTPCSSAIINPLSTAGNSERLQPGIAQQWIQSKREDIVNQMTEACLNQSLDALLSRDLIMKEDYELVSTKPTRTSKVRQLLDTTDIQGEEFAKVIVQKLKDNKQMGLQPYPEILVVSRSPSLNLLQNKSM

[12] = biological target: T1, Mitogen-activated protein kinase 14; experiment: Inhibition of MAPK14 assessed as residual activity at 1000 nM
[13] = biological target: T3, Cyclin-G-associated kinase (Homo sapiens) (UniProt O14976); experiment: Inhibition of GAK assessed as residual activity at 1000 nM
T3 sequence (whole entry): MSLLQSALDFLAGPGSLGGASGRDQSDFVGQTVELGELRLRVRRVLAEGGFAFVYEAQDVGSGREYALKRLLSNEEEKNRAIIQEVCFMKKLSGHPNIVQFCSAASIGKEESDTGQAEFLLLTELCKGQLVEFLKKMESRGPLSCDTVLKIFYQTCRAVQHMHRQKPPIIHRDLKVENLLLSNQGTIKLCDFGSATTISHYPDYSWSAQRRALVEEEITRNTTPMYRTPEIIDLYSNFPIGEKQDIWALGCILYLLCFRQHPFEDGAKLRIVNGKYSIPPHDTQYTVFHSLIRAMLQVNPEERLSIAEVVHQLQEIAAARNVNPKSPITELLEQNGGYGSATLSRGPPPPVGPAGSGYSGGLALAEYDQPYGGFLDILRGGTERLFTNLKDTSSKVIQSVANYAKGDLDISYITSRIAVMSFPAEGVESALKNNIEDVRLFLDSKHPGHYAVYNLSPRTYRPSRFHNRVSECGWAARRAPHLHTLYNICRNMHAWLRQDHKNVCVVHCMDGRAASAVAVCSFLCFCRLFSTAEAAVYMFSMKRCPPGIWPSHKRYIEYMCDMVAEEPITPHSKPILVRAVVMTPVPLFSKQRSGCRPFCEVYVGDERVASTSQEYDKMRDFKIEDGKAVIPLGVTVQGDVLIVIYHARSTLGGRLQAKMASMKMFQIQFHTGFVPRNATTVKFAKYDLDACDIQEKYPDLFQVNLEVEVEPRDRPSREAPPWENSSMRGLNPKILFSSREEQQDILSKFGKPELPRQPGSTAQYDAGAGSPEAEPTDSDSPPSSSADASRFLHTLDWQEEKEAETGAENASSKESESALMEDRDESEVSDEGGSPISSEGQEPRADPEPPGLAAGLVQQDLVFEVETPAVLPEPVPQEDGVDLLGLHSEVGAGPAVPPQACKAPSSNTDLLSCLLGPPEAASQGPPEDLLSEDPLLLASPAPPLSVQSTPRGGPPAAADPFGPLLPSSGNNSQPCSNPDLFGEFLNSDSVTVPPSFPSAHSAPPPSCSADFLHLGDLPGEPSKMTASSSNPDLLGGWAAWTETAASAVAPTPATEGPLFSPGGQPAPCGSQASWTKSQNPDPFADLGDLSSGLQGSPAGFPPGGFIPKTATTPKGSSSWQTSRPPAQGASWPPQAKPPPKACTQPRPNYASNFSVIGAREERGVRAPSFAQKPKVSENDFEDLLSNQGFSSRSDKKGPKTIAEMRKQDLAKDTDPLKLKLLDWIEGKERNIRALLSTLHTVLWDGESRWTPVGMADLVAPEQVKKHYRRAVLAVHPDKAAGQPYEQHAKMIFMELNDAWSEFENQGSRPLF

[14] = biological target: T4, Mitogen-activated protein kinase 12 (Homo sapiens) (UniProt P53778); conditions: 1000 nM
T4 sequence (whole entry): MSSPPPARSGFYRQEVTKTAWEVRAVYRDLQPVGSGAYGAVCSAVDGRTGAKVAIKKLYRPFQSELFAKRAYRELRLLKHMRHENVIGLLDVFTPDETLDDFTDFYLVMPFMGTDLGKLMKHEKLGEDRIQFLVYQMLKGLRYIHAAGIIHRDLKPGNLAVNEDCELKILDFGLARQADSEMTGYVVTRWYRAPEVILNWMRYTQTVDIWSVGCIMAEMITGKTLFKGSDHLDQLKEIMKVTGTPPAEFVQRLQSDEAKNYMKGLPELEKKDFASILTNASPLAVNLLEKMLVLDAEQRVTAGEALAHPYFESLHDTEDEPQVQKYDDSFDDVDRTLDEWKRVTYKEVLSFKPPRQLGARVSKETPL

[15] = biological target: Proto-oncogene tyrosine-protein kinase Src (Homo sapiens) (UniProt P12931); experiment: Inhibition of SRC assessed as residual activity at 1000 nM
Sequence of Proto-oncogene tyrosine-protein kinase Src (Homo sapiens) (P12931 2-536 limits assumed): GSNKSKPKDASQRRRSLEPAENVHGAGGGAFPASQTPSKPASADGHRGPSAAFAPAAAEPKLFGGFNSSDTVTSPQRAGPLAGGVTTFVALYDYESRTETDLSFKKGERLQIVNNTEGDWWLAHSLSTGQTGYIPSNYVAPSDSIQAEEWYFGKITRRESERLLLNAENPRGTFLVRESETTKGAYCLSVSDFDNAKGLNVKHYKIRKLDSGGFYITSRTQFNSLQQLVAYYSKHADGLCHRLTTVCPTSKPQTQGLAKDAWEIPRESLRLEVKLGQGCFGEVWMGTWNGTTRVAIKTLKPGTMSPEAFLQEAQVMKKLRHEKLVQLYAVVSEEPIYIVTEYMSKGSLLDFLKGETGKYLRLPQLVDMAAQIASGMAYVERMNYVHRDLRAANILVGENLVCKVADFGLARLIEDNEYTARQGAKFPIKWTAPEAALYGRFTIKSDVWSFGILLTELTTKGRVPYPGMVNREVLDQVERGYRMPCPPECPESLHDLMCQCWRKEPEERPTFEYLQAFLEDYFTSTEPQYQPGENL

T1 sequence (Q16539 whole entry): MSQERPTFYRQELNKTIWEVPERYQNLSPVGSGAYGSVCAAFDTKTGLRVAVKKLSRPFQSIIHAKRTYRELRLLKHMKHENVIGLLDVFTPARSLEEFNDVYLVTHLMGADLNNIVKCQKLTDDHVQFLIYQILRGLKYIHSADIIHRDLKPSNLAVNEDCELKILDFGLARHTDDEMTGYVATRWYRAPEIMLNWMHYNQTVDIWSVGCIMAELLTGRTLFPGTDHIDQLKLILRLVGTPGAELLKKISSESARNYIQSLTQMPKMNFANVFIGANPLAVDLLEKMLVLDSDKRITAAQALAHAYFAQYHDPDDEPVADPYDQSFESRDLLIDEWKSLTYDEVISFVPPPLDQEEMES

Row | Ratio IC50 [1] | IC50 [2] | also measured | Structure (SMILES)
1 | 0.01 | 2990 nM |  | COCn1c(-c2ccccc2)nc(-c2ccc(F)cc2)c1-c1ncnc2[nH]cnc12
2 | 0.18 | 451 nM |  | COCn1c(-c2ccccc2)nc(-c2ccc(F)cc2)c1-c1ccnc2[nH]ccc12
3 | 0.97 |  |  | CSc1ccc(-c2nc(-c3ccc(F)cc3)c(-c3ccnc4[nH]c(-c5ccccc5)cc34)[nH]2)cc1
4 | 0.07 | 345 nM |  | Fc1ccc(-c2nc(-c3ccccc3)[nH]c2-c2ccnc3[nH]c(Cc4ccccc4)cc23)cc1
5 |  | 3 nM |  | Oc1ccc(-c2nc(-c3ccnc4[nH]c(-c5ccccc5)cc34)c(-c3ccc(F)cc3)[nH]2)cc1
6 | 2.07 |  |  | Fc1ccc(-c2nc(-c3ccccc3)[nH]c2-c2ccnc3[nH]c(C4CCCCC4)cc23)cc1
7 |  | 153 nM |  | Fc1ccc(-c2[nH]c(-c3ccccc3)nc2-c2ccnc3[nH]c4ccccc4c23)cc1
8 |  | 290 nM |  | COc1cc(-c2nc(-c3ccnc4[nH]c(-c5ccccc5)cc34)c(-c3ccc(F)cc3)[nH]2)cc(OC)c1OC
9 |  |  | inhibition [3]: Active; inhibition [4]: Active; inhibition [5]: Active; inhibition [6]: Active; inhibition [7]: Active; inhibition [8]: Active; inhibition [9]: Active; inhibition [10]: Active; inhibition [11]: Active; inhibition [12]: Active; inhibition [13]: Active; inhibition [14]: Active | Oc1ccc(-c2nc(-c3ccc(F)cc3)c(-c3ccncc3)[nH]2)cc1
10 | 19.7 |  | Activity [8]: 2.5%; Activity [9]: 17%; Activity [10]: 4.8%; Activity [15]: 28%; Activity [11]: 3.2%; Activity [12]: 8.9%; Activity [13]: 7.7% | Oc1ccc(-c2nc(-c3ccc(F)cc3)c(-c3ccnc4[nH]c(-c5ccccc5)cc34)[nH]2)cc1
11 | 0.1 | 740 nM |  | Fc1ccc(-c2nc(-c3ccccc3)[nH]c2-c2ncnc3[nH]cnc23)cc1
12 |  | 39 nM |  | CSc1ccc(-c2nc(-c3ccnc4[nH]c(-c5ccccc5)cc34)c(-c3ccc(F)cc3)[nH]2)cc1
13 | 3.46 | 11 nM |  | CS(=O)(=O)c1ccc(-c2nc(-c3ccc(F)cc3)c(-c3ccnc4[nH]c(-c5ccccc5)cc34)[nH]2)cc1
14 | 0.03 | 2600 nM |  | Fc1ccc(-c2nc(-c3ccccc3)[nH]c2-c2ncnc3[nH]ccc23)cc1
15 | 0.67 |  |  | COc1ccc(-c2nc(-c3ccc(F)cc3)c(-c3ccnc4[nH]c(-c5ccccc5)cc34)[nH]2)cc1
16 | 4.75 |  |  | C[S+]([O-])c1ccc(-c2nc(-c3ccc(F)cc3)c(-c3ccnc4[nH]c(-c5ccccc5)cc34)[nH]2)cc1 (stereo not given)
17 | 0.12 |  |  | COc1cc(-c2nc(-c3ccc(F)cc3)c(-c3ccnc4[nH]c(-c5ccccc5)cc34)[nH]2)cc(OC)c1OC
18 | 0.33 |  |  | Fc1ccc(-c2[nH]c(-c3ccccc3)nc2-c2ccncc2)cc1
19 |  | 108 nM |  | Fc1ccc(-c2[nH]c(-c3ccccc3)nc2-c2ccnc3[nH]ccc23)cc1
20 | 0.55 |  |  | Fc1ccc(-c2nc(-c3ccccc3)[nH]c2-c2ccnc3[nH]c4ccccc4c23)cc1
21 | 2.38 |  |  | Fc1ccc(-c2nc(-c3ccccc3)[nH]c2-c2ccnc3[nH]c(-c4ccccc4)cc23)cc1
22 |  | 8 nM |  | C[S+]([O-])c1ccc(-c2nc(-c3ccnc4[nH]c(-c5ccccc5)cc34)c(-c3ccc(F)cc3)[nH]2)cc1 (stereo not given)
23 |  | 16 nM |  | Fc1ccc(-c2[nH]c(-c3ccccc3)nc2-c2ccnc3[nH]c(-c4ccccc4)cc23)cc1
24 |  | 70 nM |  | COc1ccc(-c2nc(-c3ccnc4[nH]c(-c5ccccc5)cc34)c(-c3ccc(F)cc3)[nH]2)cc1
25 | 0.47 |  |  | Fc1ccc(-c2nc(-c3ccccc3)[nH]c2-c2ccnc3[nH]ccc23)cc1
26 |  | 15 nM |  | Fc1ccc(-c2[nH]c(-c3ccccc3)nc2-c2ccnc3[nH]c(C4CCCCC4)cc23)cc1
